Measured values reported in ChEMBL document CHEMBL1799988, “Novel chalcone derivatives as potent Nrf2 activators in mice and human lung epithelial cells” (J Med Chem, 2011).
The source made the active and inactive calls. The calls are words filed in the database; no cut-off is given here.

Columns and labels:
[1] = target: T1, Nuclear factor erythroid 2-related factor 2 (Homo sapiens) (UniProt Q16236); assay: Induction of Nrf2-mediated NQO1 gene expression in human BEAS2B cells at […] 24 hrs by RT-PCR analysis; type: functional, cell-based
T1 sequence (whole entry): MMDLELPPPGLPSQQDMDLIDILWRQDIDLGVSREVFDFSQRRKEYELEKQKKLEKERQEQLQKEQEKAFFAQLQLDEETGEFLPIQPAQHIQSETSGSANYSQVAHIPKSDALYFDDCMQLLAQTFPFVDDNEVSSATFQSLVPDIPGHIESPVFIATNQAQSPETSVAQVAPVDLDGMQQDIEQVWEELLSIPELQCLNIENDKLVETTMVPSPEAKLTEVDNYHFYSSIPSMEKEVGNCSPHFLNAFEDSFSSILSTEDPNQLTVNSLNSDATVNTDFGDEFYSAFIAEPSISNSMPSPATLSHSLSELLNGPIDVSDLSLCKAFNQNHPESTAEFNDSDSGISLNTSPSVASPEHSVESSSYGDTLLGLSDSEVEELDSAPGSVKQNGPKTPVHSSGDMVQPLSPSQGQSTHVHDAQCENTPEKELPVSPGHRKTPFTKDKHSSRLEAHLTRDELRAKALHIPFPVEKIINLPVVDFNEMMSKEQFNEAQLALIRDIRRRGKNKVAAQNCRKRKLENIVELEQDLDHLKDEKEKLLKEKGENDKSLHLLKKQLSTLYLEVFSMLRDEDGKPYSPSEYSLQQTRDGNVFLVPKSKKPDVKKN
Procedure, shortened: (§1)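 Beas-2B cells co-incubated with 10 µM compound with or without N-acetylcysteine (10 mM); cells harvested 24 h later. GCLM, NQO1 and HO-1 mRNA quantified by TaqMan qRT-PCR, normalized to β-actin. Representative of 3 independent experiments, triplicate wells.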

[2] = target: T1, Nuclear factor erythroid 2-related factor 2 (Homo sapiens); assay: Induction of Nrf2-mediated GCLM gene expression in human BEAS2B cells at […] 24 hrs by RT-PCR analysis; type: functional, cell-based; procedure, shortened: as §1
[3] = target: T1, Nuclear factor erythroid 2-related factor 2 (Homo sapiens); assay: Induction of Nrf2-mediated HO1 gene expression in human BEAS2B cells at […] 24 hrs by RT-PCR analysis; type: functional, cell-based; procedure, shortened: as §1
[4] = target: T1, Nuclear factor erythroid 2-related factor 2 (Homo sapiens); assay: Induction of Nrf2-mediated GCLM gene expression in human BEAS2B cells at 10 uM after 24 hrs by RT-PCR analysis in presence of 10 mM N-acetylcysteine; type: functional, cell-based; procedure, shortened: as §1
[5] = system: Mus musculus; assay: Induction of Nrf2-mediated NQO1 gene expression in small intestine of C57BL/6 mouse at 50 mg/kg, po administered as single dose measured after 24 hrs by RT-PCR analysis related to control; type: functional
Procedure, shortened: (§2)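 Male C57BL/6 mice (7 weeks, AIN 76A diet; n=4) given a single 50 mg/kg oral gavage of compound, sulforaphane, or vehicle (10% DMSO + 10% Cremophor EL + 80% PBS). Small intestine harvested 24 h later; GCLM and NQO1 mRNA measured by TaqMan qRT-PCR with β-actin normalization.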

[6] = target: T1, Nuclear factor erythroid 2-related factor 2 (Homo sapiens); assay: Induction of Nrf2-mediated NQO1 mRNA expression in human BEAS2B cells at 20 uM after 24 hrs by RT-PCR analysis
[7] = system: Mus musculus; assay: Induction of Nrf2-mediated NQO1 gene expression in small intestine of C57BL/6 mouse at 50 mg/kg, po administered as single dose measured after 24 hrs by RT-PCR analysis related to sulforaphane; type: functional; procedure, shortened: as §2
[8] = target: T1, Nuclear factor erythroid 2-related factor 2 (Homo sapiens); assay: Induction of Nrf2-mediated GCLM mRNA expression in human BEAS2B cells after 24 hrs by RT-PCR analysis; type: functional, cell-based
Procedure, shortened: (§3)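 Beas-2B cells exposed for 24 h to 2.5, 5, 10 or 20 µM compound in DMSO (final ≤0.1%), sulforaphane as comparator. GCLM, NQO1 and HO1 mRNA measured by TaqMan qRT-PCR, normalized to β-actin. Representative of 3 independent experiments, triplicate wells.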

[9] = target: T1, Nuclear factor erythroid 2-related factor 2 (Homo sapiens); assay: Induction of Nrf2-mediated GCLM mRNA expression in human BEAS2B cells at 10 uM after 48 hrs by RT-PCR analysis; type: functional, cell-based
Procedure, shortened: (§4)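 Time course in Beas-2B cells at 10 µM compound: GCLM, NQO1 and HO-1 mRNA measured 6, 12, 24 and 48 h after treatment by TaqMan qRT-PCR, β-actin normalization. Representative of 3 independent experiments, triplicate wells.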

[10] = target: T1, Nuclear factor erythroid 2-related factor 2 (Homo sapiens); assay: Induction of Nrf2-mediated GCLM mRNA expression in human BEAS2B cells at 20 uM after 24 hrs by RT-PCR analysis; type: functional, cell-based; procedure, shortened: as §3
[11] = target: T1, Nuclear factor erythroid 2-related factor 2 (Homo sapiens); assay: Induction of Nrf2-mediated NQO1 gene expression in human BEAS2B cells at 10 uM after 24 hrs by RT-PCR analysis in presence of 10 mM N-acetylcysteine; type: functional, cell-based; procedure, shortened: as §1
[12] = target: T1, Nuclear factor erythroid 2-related factor 2 (Homo sapiens); assay: Induction of Nrf2-mediated HO1 gene expression in human BEAS2B cells at 10 uM after 24 hrs by RT-PCR analysis in presence of 10 mM N-acetylcysteine; type: functional, cell-based; procedure, shortened: as §1
[13] = target: T1, Nuclear factor erythroid 2-related factor 2 (Homo sapiens); assay: Induction of Nrf2-mediated HO1 mRNA expression in human BEAS2B cells after 24 hrs by RT-PCR analysis; type: functional, cell-based; procedure, shortened: as §3
[14] = target: T1, Nuclear factor erythroid 2-related factor 2 (Homo sapiens); assay: Induction of Nrf2-mediated NQO1 gene expression in human BEAS2B cells overexpressing ARE luciferase reporter plasmid after 16 hrs by chemiluminescence assay; type: functional, cell-based
Procedure, shortened: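 Beas-2B cells stably transfected with NQO1-ARE luciferase reporter (blasticidin 6 µg/ml selection) seeded at 10,000 cells/well for 16 h, then exposed to graded compound concentrations or DMSO for 16 h. Luciferase activity read by chemiluminescence as relative luminescence intensity. Representative of 3 independent experiments, quadruplicate wells.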

[15] = Cytotoxicity against human BEAS2B cells assessed as cell viability at 20 uM after 24 hrs by MTT assay relative to sulforaphane; type: cell-based; conditions: beas-2b
Procedure, shortened: (§5)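 Beas-2B cells treated with compound or DMSO vehicle (0.1%) for 24 h; MTT (5 mg/ml in serum-free medium) added for the last 4 h, formazan dissolved in DMSO after PBS wash, absorbance read at 570 nm. Viability also checked by trypan blue exclusion.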

[16] = target: T1, Nuclear factor erythroid 2-related factor 2 (Homo sapiens); assay: Induction of Nrf2-mediated NQO1 mRNA expression in human BEAS2B cells at 10 uM after 24 hrs by RT-PCR analysis relative to sulforaphane; type: functional, cell-based
[17] = system: Mus musculus; assay: Induction of Nrf2-mediated GCLM gene expression in small intestine of C57BL/6 mouse at 50 mg/kg, po administered as single dose measured after 24 hrs by RT-PCR analysis related to sulforaphane; type: functional; procedure, shortened: as §2
[18] = target: T1, Nuclear factor erythroid 2-related factor 2 (Homo sapiens); assay: Induction of Nrf2-mediated HO1 mRNA expression in human BEAS2B cells at 10 uM after 48 hrs by RT-PCR analysis relative to sulforaphane; type: functional, cell-based; procedure, shortened: as §4
[19] = target: T1, Nuclear factor erythroid 2-related factor 2 (Homo sapiens); assay: Induction of Nrf2-mediated HO1 mRNA expression in human BEAS2B cells at 10 uM after 6 hrs by RT-PCR analysis relative to sulforaphane; type: functional, cell-based; procedure, shortened: as §4
[20] = system: Mus musculus; assay: Induction of Nrf2-mediated GCLM gene expression in small intestine of C57BL/6 mouse at 50 mg/kg, po administered as single dose measured after 24 hrs by RT-PCR analysis related to control; type: functional; procedure, shortened: as §2
[21] = target: T1, Nuclear factor erythroid 2-related factor 2 (Homo sapiens); assay: Induction of Nrf2-mediated HO1 mRNA expression in human BEAS2B cells at 10 uM after 24 hrs by RT-PCR analysis relative to sulforaphane; type: functional, cell-based
[22] = target: T1, Nuclear factor erythroid 2-related factor 2 (Homo sapiens); assay: Induction of Nrf2-mediated NQO1 mRNA expression in human BEAS2B cells after 24 hrs by RT-PCR analysis; type: functional, cell-based; procedure, shortened: as §3
[23] = Cytotoxicity against human BEAS2B cells assessed as cell viability after 24 hrs by MTT assay; type: cell-based, BEAS-2B; design: concentration or dose not given beside the values; conditions: read-out: Activity; procedure, shortened: as §5
[24] = target: T1, Nuclear factor erythroid 2-related factor 2 (Homo sapiens); assay: Induction of Nrf2-mediated NQO1 gene expression in human BEAS2B cells at 10 uM after 16 hrs by RT-PCR analysis relative to untreated control; type: functional, cell-based
Procedure, shortened: (§6)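 Beas-2B cells (DMEM:F12, 10% FBS) plated 24 h, then exposed to 10 µM compound in DMSO (final ≤0.1%) for 16 h; sulforaphane as positive control. Total RNA extracted, reverse transcribed with random hexamers, GCLM and NQO1 mRNA quantified by TaqMan qRT-PCR, fold change vs DMSO. Representative of 3 independent experiments, quadruplicate wells.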

[25] = target: T1, Nuclear factor erythroid 2-related factor 2 (Homo sapiens); assay: Induction of Nrf2-mediated GCLM mRNA expression in human BEAS2B cells at 10 uM after 6 hrs by RT-PCR analysis; type: functional, cell-based; procedure, shortened: as §4
[26] = target: T1, Nuclear factor erythroid 2-related factor 2 (Homo sapiens); assay: Induction of Nrf2-mediated NQO1 mRNA expression in human BEAS2B cells at 10 uM after 48 hrs by RT-PCR analysis relative to sulforaphane; type: functional, cell-based; procedure, shortened: as §4
[27] = target: T1, Nuclear factor erythroid 2-related factor 2 (Homo sapiens); assay: Induction of Nrf2-mediated GCLM gene expression in human BEAS2B cells at 10 uM after 16 hrs by RT-PCR analysis relative to untreated control; type: functional, cell-based; procedure, shortened: as §6

Structure (SMILES): CC(=O)N[C@@H](CS)C(=O)O
- Activity [1]: inactive
- Activity [2]: inactive
- Activity [3]: inactive

Structure (SMILES): COc1ccccc1C(=O)/C=C/c1ccccc1C(F)(F)F
- Activity [4]: Active
- fold change (FC) [5]: 10
- fold change (FC) [6]: 10
- fold change (FC) [7]: 5
- Activity [8]: Dose-dependent effect
- Activity [9]: inactive
- fold change (FC) [10]: 5
- Activity [11]: Active
- Activity [12]: Active
- Activity [13]: Dose-dependent effect
- Activity [14]: Dose-dependent effect
- Activity [15]: Non-toxic
- Activity [16]: Active
- fold change (FC) [17]: 3
- Activity [18]: inactive
- fold change (FC) [19]: 150
- fold change (FC) [20]: 6
- fold change (FC) [21]: 6
- Activity [22]: Dose-dependent effect
- viability at 24 h [23]: 101%
- fold change (FC) [24]: 4.6
- fold change (FC) [25]: 7
- Activity [26]: Active
- fold change (FC) [27]: 4.5
